Assay results pooled from the literature.
Lines come from different studies, so protocols differ.
CHRM3: Muscarinic acetylcholine receptor M3 (CHRM3, Homo sapiens, UniProt P20309)
PIK3CG: Phosphatidylinositol 4,5-bisphosphate 3-kinase catalytic subunit gamma isoform (PIK3CG, Homo sapiens, UniProt P48736)
Inositol-tetrakisphosphate 1-kinase: Inositol-tetrakisphosphate 1-kinase (Homo sapiens, UniProt Q13572)
PTGS2: Prostaglandin G/H synthase 2 (PTGS2, Homo sapiens, UniProt P35354)

O=C(CCNC(=O)CNC(=O)CC(c1ccccc1)(c1ccccc1)c1ccccc1)NCC1CCN(Cc2ccc(F)cc2)CC1  IC50 (CHRM3; ligand displacement, radioligand; cell membranes): 15100 nM
COc1cc(N=C2C(=O)Nc3ccccc32)cc(OC)c1  IC50 (PIK3CG; enzyme activity, inhibitor, ADP detection): 7.86 nM
CN(C)C(=O)c1cc2cnc(Nc3cc(C(F)(F)F)c(-c4ccc5c(=O)cc(N6CCOCC6)oc5c4)cn3)nc2n1C1CCCC1  IC50 (PIK3CG; enzyme activity, inhibitor, radiometric): > 10000 nM
Nc1ncnc2c1ncn2C1CCCO1 (centres unmarked)  IC50 (Inositol-tetrakisphosphate 1-kinase; enzyme activity, inhibitor): 1000 nM
CN(C)C(=O)c1cc2cnc(Nc3cc(C(=O)O)cc(-c4ccc5c(=O)cc(N6CCOCC6)oc5c4)c3)nc2n1C1CCCC1  IC50 (PIK3CG; enzyme activity, inhibitor, radiometric): 17300 nM
Nc1ncnc2c1ncn2[C@@H]1O[C@H](CO)[C@@H](O)[C@@H]1F  IC50 (Inositol-tetrakisphosphate 1-kinase; enzyme activity, inhibitor, ADP detection): 3700 nM
O=C1C(=Nc2ccccc2I)c2ccccc2N1Cc1cccc(Cl)c1  IC50 (PIK3CG; enzyme activity, inhibitor, ADP detection): 4.07 nM
CN(C)C(=O)c1cc2cnc(Nc3cccc(-c4cccc5c(=O)cc(N6CCOCC6)oc45)c3)nc2n1C1CCCC1  IC50 (PIK3CG; enzyme activity, inhibitor, radiometric): 6040 nM
CC(C)N(CCC(=O)c1ccc2ccccc2c1)Cc1ccccc1  IC50 (Retinal dehydrogenase 2 (ALDH1A2, Homo sapiens, UniProt O94788); enzyme activity, inhibitor, fluorescence; 15 min, pH 7.5): < 10000 nM
COc1ccc(-c2oc3cc(Nc4ncc5cc(C(=O)N(C)C)n(C6CCCC6)c5n4)ccc3c(=O)c2F)cc1  IC50 (PIK3CG; enzyme activity, inhibitor, radiometric): > 10000 nM
COc1cc(NC(=O)c2cnn(-c3ccc([N+](=O)[O-])cc3)c2C(F)(F)F)cc(OC)c1OC  IC50 (PTGS2; enzyme activity, inhibitor): 4820 nM
O=C1C(=Nc2ccccc2Br)c2ccccc2N1Cc1ccccc1  IC50 (PIK3CG; enzyme activity, inhibitor, ADP detection): 7.6 nM
CC(=NNC(=O)c1cc(-c2ccccc2)n(-c2ccc(S(N)(=O)=O)cc2)n1)c1ccc(Br)cc1  IC50 (PTGS2; enzyme activity, inhibitor): 1250 nM
c1ccc(COc2[nH]cnc3ncnc2-3)cc1  IC50 (Inositol-tetrakisphosphate 1-kinase; enzyme activity, inhibitor, ADP detection): 2900 nM
NS(=O)(=O)c1ccc(-n2nc(C(=O)NN3C(=O)CCC3=O)cc2-c2ccccc2)cc1  IC50 (PTGS2; enzyme activity, inhibitor): 3630 nM
O=C(CCNC(=O)CNC(=O)CC(c1ccccc1)(c1ccccc1)c1ccccc1)NC[C@H]1CCCN(Cc2ccc(F)cc2)C1  IC50 (CHRM3; ligand displacement, radioligand; cell membranes): 400 nM
C=CCN1C(=O)C(=Nc2cccc(C)c2)c2ccccc21  IC50 (PIK3CG; enzyme activity, inhibitor, ADP detection): 24.3 nM
Nc1ncnc2c1ncn2[C@@H]1O[C@H](CO)C[C@H]1O  IC50 (Inositol-tetrakisphosphate 1-kinase; enzyme activity, inhibitor, ADP detection): 2400 nM
C=C(F)C(=O)N1CCN(c2nc(OC[C@@H]3CCCN3C)nc3c2CCN(c2cccc4cccc(Cl)c24)C3)C[C@@H]1CC#N  IC50 (GTPase NRas (NRAS, Homo sapiens, UniProt P01111, C181S/C186S/G12C); enzyme activity, inhibitor): 747 nM
COc1ccc(C=NNC(=O)c2cc(-c3ccccc3)n(-c3ccc(S(N)(=O)=O)cc3)n2)cc1OC  IC50 (PTGS2; enzyme activity, inhibitor): 4610 nM
COc1ccc(-c2cc(=O)c3ccc(Nc4ncc5cc(C(=O)N(C)C)n(C6CCCC6)c5n4)cc3o2)cc1  IC50 (PIK3CG; enzyme activity, inhibitor, radiometric): 6030 nM
Nc1ncnc2c1ncn2C1CCCC1  IC50 (Inositol-tetrakisphosphate 1-kinase; enzyme activity, inhibitor, ADP detection): 78 nM
O=C1Nc2ccccc2C1=Nc1ccccc1I  IC50 (PIK3CG; enzyme activity, inhibitor, ADP detection): 3.88 nM
NC(=O)C1CN(C(=O)CCl)c2ccccc2O1 (centres unmarked)  IC50 (Creatine kinase U-type, mitochondrial (CKMT1A, Homo sapiens, UniProt P12532); enzyme activity, inhibitor, ADP detection; pH 8.5): 3000 nM
Nc1ncnc2c1cnn2C1CCCCC1  IC50 (Inositol-tetrakisphosphate 1-kinase; enzyme activity, inhibitor, ADP detection): 440 nM
CC(C)c1cccc(C(C)C)c1N=C1C(=O)N(Cc2ccccc2)c2ccccc21  IC50 (PIK3CG; enzyme activity, inhibitor, ADP detection): 1.68 nM
CN(C)C(=O)c1cc2cnc(Nc3ccc4c(=O)cc(N5CCNCC5)oc4c3)nc2n1C1CCCC1  IC50 (PIK3CG; enzyme activity, inhibitor, radiometric): 6930 nM
CCc1ccc(N=C2C(=O)Nc3ccccc32)cc1  IC50 (PIK3CG; enzyme activity, inhibitor, ADP detection): 93.4 nM
CN(C)C(=O)c1cc2cnc(Nc3ccc(-c4cccc5c(=O)cc(N6CCNCC6)oc45)cc3)nc2n1C1CCCC1  IC50 (PIK3CG; enzyme activity, inhibitor, radiometric): > 10000 nM
COc1cc(C=NNC(=O)c2cc(-c3ccccc3)n(-c3ccc(S(N)(=O)=O)cc3)n2)cc(OC)c1OC  IC50 (PTGS2; enzyme activity, inhibitor): 2690 nM
CN(C)C(=O)c1cc2cnc(Nc3ccc(-c4ccc5c(=O)cc(N6CCOCC6)oc5c4)cc3)nc2n1C1CCCC1  IC50 (PIK3CG; enzyme activity, inhibitor, radiometric): 3390 nM
O=C1C(=Nc2ccc(Cl)cc2Br)c2ccccc2N1Cc1ccc([N+](=O)[O-])cc1  IC50 (PIK3CG; enzyme activity, inhibitor, ADP detection): 2.89 nM
